Results: article PMC2808126 (Molecular cancer therapeutics, 2009)
Read-outs that look alike come from different tables or passages of the source. Each block holds one compound with its values, some of them ahead of it.

Key:
[1] = tested on: 22Rv1 cells; experiment: ATP viability assay; type: cell-based; conditions: Homo sapiens; for IC50: 22Rv1, 72 h, read-out: approximate IC50, cell viability (taxanes)
Method in brief: (§1)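 Lines kept in RPMI 1640 with 10% FBS, except LAPC-4 in Iscove's medium with 5% FBS. About 1,000 cells/well plated in 384-well plates in 1% serum. Test compound added next day at increasing concentrations. For 22Rv1, agents given alone or combined for 48 h, or taxanes for 72 h. Other lines treated 72 h. ATPlite luminescence read, replicate wells averaged, approximate IC50 estimated.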

[2] = tested on: 22Rv1-T cells; experiment: ATP viability assay; type: cell-based, human; conditions: for cell viability response: 22Rv1-T, time course to 72 hours; for IC50: Homo sapiens, 72 h
Method in brief: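 Paclitaxel-resistant 22Rv1 subline made by serial passage over about 4 months in rising paclitaxel (0-400ng/ml), then maintained in 5ng/ml paclitaxel. About 1,000 cells/well plated in 1% serum in 384-well plates. Next day, taxanes or test compound added alone, or combined with paclitaxel, for up to 72 h. ATPlite luminescence read, replicate wells averaged.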

[3] = tested on: 22Rv1-T cells; experiment: Caspase-3 fluorometric protease assay; type: cell-based, human
[4] = tested on: MDR1 activity in 22Rv1-T cells; experiment: Multidrug resistance assay; type: cell-based, human; conditions: 15 minutes; for fluorescent calcein retention (MDR1 efflux activity): single agent
[5] = tested on: PC3 cells; experiment: ATP viability assay; type: cell-based; conditions: Homo sapiens, PC-3, 72 h, read-out: approximate IC50, cell viability
Method in brief: as §1

[6] = tested on: C4-2B cells; experiment: ATP viability assay; type: cell-based; conditions: Homo sapiens, 72 h, read-out: approximate IC50, cell viability
Method in brief: as §1

[7] = tested on: LNCaP cells; experiment: ATP viability assay; type: cell-based; conditions: Homo sapiens, 72 h, read-out: approximate IC50, cell viability
Method in brief: as §1

[8] = tested on: DU145 cells; experiment: ATP viability assay; type: cell-based; conditions: Homo sapiens, DU-145, 72 h, read-out: approximate IC50, cell viability
Method in brief: as §1

[9] = tested on: RWPE2-W99 cells; experiment: ATP viability assay; type: cell-based; conditions: Homo sapiens, Keratinocyte, 72 h, read-out: approximate IC50, cell viability
Method in brief: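 RWPE2-W99 kept in Keratinocyte Serum Free Medium with bovine pituitary extract and human recombinant EGF. About 1,000 cells/well plated in 384-well plates in complete medium. Test compound added next day at increasing concentrations for 72 h. Viability read by ATPlite luminescence, replicate wells averaged, approximate IC50 estimated.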

[10] = tested on: LAPC-4 cells; experiment: ATP viability assay; type: cell-based; conditions: Homo sapiens, LAPC4, 72 h, read-out: approximate IC50, cell viability
Method in brief: as §1

[11] = tested on: 22Rv1-Pim1 cells; experiment: ATP viability assay; type: cell-based, human; conditions: 72 hours
[12] = tested on: C4-2B cells; experiment: Cell cycle analysis by flow cytometry; type: cell-based, human; conditions: 24 hours, untreated 72%
[13] = tested on: 22Rv1 cells; experiment: Cell cycle analysis by flow cytometry; type: cell-based, human; conditions: 24 hours, untreated 60%
[14] = tested on: phospho-p21^Thr145 in 22Rv1 cells; experiment: Western blot of phospho-p21 Thr145; type: cell-based, human
[15] = tested on: phospho-p21^Thr145 in C4-2B cells; experiment: Western blot of phospho-p21 Thr145; type: cell-based, human; conditions: 5 hour treatment
Method in brief: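 C4-2B cells, kept in RPMI 1640 with 10% FBS, treated 5 h with increasing concentrations of test compound. Western blot probed for phospho-p21 Thr145 and total p21, with β-actin as loading control.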

[16] = tested on: p-p21^Thr145 in 22Rv1-Pim1 cells; experiment: Western blot of phospho-p21 Thr145; type: cell-based, human; conditions: 22Rv1-Pim1, 1μM, 2 hours
[17] = tested on: phosphorylated Bad^Ser112 in 22Rv1-T cells; experiment: Western blot of phospho-Bad Ser112; type: cell-based, human; conditions: 5 hours
Method in brief: (§2)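 Cells (22Rv1, C4-2B or the paclitaxel-resistant 22Rv1 subline) treated with increasing doses of test compound for 5 h. Lysates immunoblotted for phospho-Bad Ser112 and total Bad, with β-actin as loading control.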

[18] = tested on: 22Rv1-Pim1 cells; experiment: Caspase-3 fluorometric protease assay; type: cell-based; conditions: Homo sapiens, 22Rv1, read-out: fold induction of apoptosis (caspase-3) in 22Rv1-Pim1 compared to 22Rv1
[19] = tested on: phosphorylated Bad^Ser112 in C4-2B cells; experiment: Western blot of phospho-Bad Ser112; type: cell-based, human; conditions: increasing doses, 5 hours
Method in brief: as §2

[20] = tested on: phosphorylated Bad^Ser112 in 22Rv1 cells; experiment: Western blot of phospho-Bad Ser112; type: cell-based, human; conditions: 22Rv1, increasing doses, 5 hours
Method in brief: as §2

[21] = tested on: C4-2B cells; experiment: Caspase-3 fluorometric protease assay; type: cell-based, human; conditions: increasing concentrations, 24 hours
Method in brief: (§3)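 Cells held overnight in 1% serum, then exposed to increasing concentrations of test compound for 24 h. Apoptosis measured as caspase-3 activity with a fluorometric protease assay kit. Activity expressed relative to untreated samples.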

[22] = tested on: 22Rv1 cells; experiment: Caspase-3 fluorometric protease assay; type: cell-based, human; conditions: 22Rv1, increasing concentrations, 24 hours
Method in brief: as §3

[23] = tested on: MDR1 mRNA in 22Rv1-T cells; experiment: Quantitative real-time RT-PCR of MDR1; type: cell-based, human; conditions: 22Rv1-T (Supplementary Fig. 3b)
[24] = 22Rv1, 48 h, read-out: cell viability
[25] = read-out: IC50, cell viability (taxanes)

IC50 [1]: ~0.0045 µM
IC50 [2, 25]: > 0.1 µM
Compound: CC(=O)O[C@H]1C(=O)[C@@]2(C)[C@H]([C@H](OC(=O)c3ccccc3)[C@]3(O)C[C@H](OC(=O)[C@H](O)[C@@H](NC(=O)c4ccccc4)c4ccccc4)C(C)=C1C3(C)C)[C@]1(OC(C)=O)CO[C@@H]1C[C@@H]2O [paclitaxel]
viability at 0.0025 µM [1, 24]: 62.6%
cell viability response ([2]; 50nM paclitaxel alone): does not respond
change in caspase-3 levels ([3]; increasing doses of paclitaxel alone, 24 hours): lack of change
fluorescent calcein retention (MDR1 efflux activity) [4]: no different from the untreated cells

Compound: CN1CCC(CNc2ccc3ncc(-c4cccc(OC(F)(F)F)c4)n3n2)CC1 [SGI-1776]
viability at 2.5 µM [1, 24]: 63%
IC50 [5]: ~3 µM
IC50 [6]: ~4 µM
IC50 [7]: ~5 µM
IC50 [8]: ~8 µM
IC50 [9]: ~9 µM
IC50 [10]: > 10 µM
reduction in IC50 in 22Rv1-Pim1 compared to 22Rv1, cell viability [11]: ~3 fold
cell viability response ([2]; 2.5μM SGI-1776 alone): minimal response
IC50 ([2]; read-out: approximate IC50, cell viability): ~5 µM
percentage of cells in the G1 phase ([12]; 2.5μM): 81% ± 1.24
percentage of cells in the G1 phase ([12]; 7.5μM): 95% ± 0.16
percentage of cells in the G1 phase ([13]; 22Rv1, 2.5μM): 70% ± 2.00
percentage of cells in the G1 phase ([13]; 22Rv1, 7.5μM): 81% ± 1.17
effect on p-p21^Thr145 abundance ([14]; 22Rv1, 1μM, 2 hours): minimal, if any, effect
concentration of maximal inhibition of phospho-p21^Thr145 ([14]; 22Rv1, 5 hour treatment): 5 µM
concentration at which significant decrease in p-p21^Thr145 was first observed ([14]; parental 22Rv1 (Fig. 3a)): 2.5 to 5 µM
concentration of maximal inhibition of phospho-p21^Thr145 [15]: 7.5 µM
effect on p-p21^Thr145 abundance [16]: dramatic inhibition
concentration of maximal inhibition of phosphorylated Bad^Ser112 [17]: 5 to 7.5 µM
fold induction at 2.5 µM [18]: 1.6
increase of caspase-3 activity compared to untreated cells ([3]; 2.5μM SGI-1776, 24 hours): 1.42 fold
caspase-3 activity relative to untreated (100%) ([3]; 2.5μM SGI-1776, 24 hours, ± 3): 142%
increase of caspase-3 activity compared to untreated cells ([3]; 2.5μM SGI-1776 combined with 50nM paclitaxel, 24 hours): 2.7 fold
caspase-3 activity relative to untreated (100%) ([3]; 2.5μM SGI-1776 combined with 50nM paclitaxel, 24 hours, ± 8, p<0.0001): 269%
fluorescent calcein accumulation, combination ([4]; paclitaxel combined with SGI-1776): did not further enhance
fluorescent calcein retention (MDR1 efflux activity) [4]: dose-dependent increase
phosphorylated Bad^Ser112 protein levels [19]: dose-dependent decrease
phosphorylated Bad^Ser112 protein levels [20]: dose-dependent decrease
caspase-3 activity levels [21]: dose-dependent increase
caspase-3 activity levels [22]: dose-dependent increase
MDR1 mRNA expression levels [23]: did not alter

IC50 [1]: ~0.0025 µM
IC50 [2, 25]: > 0.1 µM
Compound: CC(=O)O[C@@]12CO[C@@H]1C[C@H](O)[C@@]1(C)C(=O)[C@H](O)C3=C(C)[C@@H](OC(=O)[C@H](O)[C@@H](NC(=O)OC(C)(C)C)c4ccccc4)C[C@@](O)([C@@H](OC(=O)c4ccccc4)[C@H]21)C3(C)C [docetaxel]
